# Assay results: ChEMBL document CHEMBL5705905, “Pharmacological targeting of kinases MST1 and MST2 augments tissue repair and regeneration” (Sci Transl Med, 2016)
# Tests used:
# [1] = target: Cyclin-dependent kinase 16 (Homo sapiens) (UniProt Q00536); experiment: Inhibition of PCTK1 (unknown origin) assessed as remaining activity at 1 uM by Kinome scan method relative to control
# [2] = target: BMP-2-inducible protein kinase (Homo sapiens) (UniProt Q9NSY1); experiment: Inhibition of BIKE (unknown origin) assessed as remaining activity at 1 uM by Kinome scan method relative to control
# BMP-2-inducible protein kinase (Homo sapiens), sequence (Q9NSY1 whole entry, looked up): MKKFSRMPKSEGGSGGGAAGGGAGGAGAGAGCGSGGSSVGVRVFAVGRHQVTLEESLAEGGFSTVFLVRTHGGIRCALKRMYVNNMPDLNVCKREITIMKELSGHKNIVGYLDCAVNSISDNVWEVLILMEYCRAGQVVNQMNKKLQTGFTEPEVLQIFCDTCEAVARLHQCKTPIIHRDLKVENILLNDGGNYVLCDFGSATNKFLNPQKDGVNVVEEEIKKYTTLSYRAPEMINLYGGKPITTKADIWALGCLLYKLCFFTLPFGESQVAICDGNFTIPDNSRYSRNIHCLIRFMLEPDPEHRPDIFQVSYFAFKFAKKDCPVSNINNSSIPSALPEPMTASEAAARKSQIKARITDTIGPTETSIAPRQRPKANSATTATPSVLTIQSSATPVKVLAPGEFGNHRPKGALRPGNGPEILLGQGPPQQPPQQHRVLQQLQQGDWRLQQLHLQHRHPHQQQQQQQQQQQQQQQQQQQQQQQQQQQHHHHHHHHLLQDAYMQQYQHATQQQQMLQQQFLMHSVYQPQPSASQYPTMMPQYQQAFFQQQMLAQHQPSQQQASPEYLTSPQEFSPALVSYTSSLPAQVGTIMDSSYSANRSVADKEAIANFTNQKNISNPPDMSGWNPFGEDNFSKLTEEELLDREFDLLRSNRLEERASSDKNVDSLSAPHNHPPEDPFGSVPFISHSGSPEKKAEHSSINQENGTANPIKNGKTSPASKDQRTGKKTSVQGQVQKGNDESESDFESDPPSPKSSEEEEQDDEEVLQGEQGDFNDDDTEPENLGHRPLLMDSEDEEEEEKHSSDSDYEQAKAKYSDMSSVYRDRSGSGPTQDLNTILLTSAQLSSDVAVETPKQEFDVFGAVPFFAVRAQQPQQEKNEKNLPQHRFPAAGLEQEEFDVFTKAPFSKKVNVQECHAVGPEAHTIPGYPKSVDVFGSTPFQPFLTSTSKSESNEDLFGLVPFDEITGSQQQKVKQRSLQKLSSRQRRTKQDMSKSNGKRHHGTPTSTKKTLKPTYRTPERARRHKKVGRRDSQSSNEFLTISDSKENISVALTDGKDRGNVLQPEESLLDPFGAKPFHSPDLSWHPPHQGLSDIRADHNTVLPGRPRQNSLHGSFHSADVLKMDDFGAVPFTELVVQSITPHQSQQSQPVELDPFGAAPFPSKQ
# How it was run: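 KINOMEscan active-site-dependent competition-binding panel of 468 kinases, compound at 1 μM from a DMSO stock. Result reported as ctrl% = (test signal − positive control signal)/(negative control signal − positive control signal) × 100. The negative control is DMSO (100%) and the positive control is a control compound (0%). Lower ctrl% means tighter binding.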
# [3] = target: Mitogen-activated protein kinase 7 (Homo sapiens) (UniProt Q13164); experiment: Inhibition of ERK5 (unknown origin) assessed as remaining activity at 1 uM by Kinome scan method relative to control
# [4] = target: Cyclin-dependent kinase 3 (Homo sapiens) (UniProt Q00526); experiment: Inhibition of CDK3 (unknown origin) assessed as remaining activity at 1 uM by Kinome scan method relative to control
# How it was run: (§1)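 Active-site-dependent competition-binding profiling (KINOMEscan) at 1 μM against a 468-kinase panel; compound supplied from a 10 mM DMSO stock. Read-out is ctrl% = (test signal − positive control signal)/(negative control signal − positive control signal) × 100. DMSO is the negative control (100%) and a control compound the positive control (0%). Lower ctrl% means tighter binding.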
# [5] = target: Insulin-like growth factor 1 receptor (Homo sapiens) (UniProt P08069); experiment: Inhibition of IGF1R (unknown origin) assessed as remaining activity at 1 uM by Kinome scan method relative to control
# [6] = target: Tyrosine-protein kinase Srms (Homo sapiens) (UniProt Q9H3Y6); experiment: Inhibition of SRMS (unknown origin) assessed as remaining activity at 1 uM by Kinome scan method relative to control
# Tyrosine-protein kinase Srms (Homo sapiens), sequence (Q9H3Y6 whole entry): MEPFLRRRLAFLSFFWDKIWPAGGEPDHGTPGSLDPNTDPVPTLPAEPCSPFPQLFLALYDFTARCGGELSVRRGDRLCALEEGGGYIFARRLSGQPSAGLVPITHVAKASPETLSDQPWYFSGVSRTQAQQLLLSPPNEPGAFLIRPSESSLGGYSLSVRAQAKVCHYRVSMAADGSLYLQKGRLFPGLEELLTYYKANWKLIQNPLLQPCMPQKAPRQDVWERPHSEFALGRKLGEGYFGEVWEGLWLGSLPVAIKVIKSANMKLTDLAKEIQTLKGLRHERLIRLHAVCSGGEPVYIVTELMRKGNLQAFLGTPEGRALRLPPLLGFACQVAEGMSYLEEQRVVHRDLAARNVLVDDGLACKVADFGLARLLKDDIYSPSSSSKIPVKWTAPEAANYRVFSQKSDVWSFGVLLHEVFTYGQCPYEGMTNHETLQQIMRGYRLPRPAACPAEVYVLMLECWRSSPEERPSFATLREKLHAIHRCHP
# [7] = target: Tyrosine-protein kinase SYK (Homo sapiens) (UniProt P43405); experiment: Inhibition of SYK (unknown origin) assessed as remaining activity at 1 uM by Kinome scan method relative to control
# [8] = target: Myosin light chain kinase 2, skeletal/cardiac muscle (Homo sapiens) (UniProt Q9H1R3); experiment: Inhibition of MYLK2 (unknown origin) assessed as remaining activity at 1 uM by Kinome scan method relative to control
# [9] = target: Epithelial discoidin domain-containing receptor 1 (Homo sapiens) (UniProt Q08345); experiment: Inhibition of DDR1 (unknown origin) assessed as remaining activity at 1 uM by Kinome scan method relative to control
# Epithelial discoidin domain-containing receptor 1 (Homo sapiens), sequence (Q08345 whole entry, the tested form may be a part): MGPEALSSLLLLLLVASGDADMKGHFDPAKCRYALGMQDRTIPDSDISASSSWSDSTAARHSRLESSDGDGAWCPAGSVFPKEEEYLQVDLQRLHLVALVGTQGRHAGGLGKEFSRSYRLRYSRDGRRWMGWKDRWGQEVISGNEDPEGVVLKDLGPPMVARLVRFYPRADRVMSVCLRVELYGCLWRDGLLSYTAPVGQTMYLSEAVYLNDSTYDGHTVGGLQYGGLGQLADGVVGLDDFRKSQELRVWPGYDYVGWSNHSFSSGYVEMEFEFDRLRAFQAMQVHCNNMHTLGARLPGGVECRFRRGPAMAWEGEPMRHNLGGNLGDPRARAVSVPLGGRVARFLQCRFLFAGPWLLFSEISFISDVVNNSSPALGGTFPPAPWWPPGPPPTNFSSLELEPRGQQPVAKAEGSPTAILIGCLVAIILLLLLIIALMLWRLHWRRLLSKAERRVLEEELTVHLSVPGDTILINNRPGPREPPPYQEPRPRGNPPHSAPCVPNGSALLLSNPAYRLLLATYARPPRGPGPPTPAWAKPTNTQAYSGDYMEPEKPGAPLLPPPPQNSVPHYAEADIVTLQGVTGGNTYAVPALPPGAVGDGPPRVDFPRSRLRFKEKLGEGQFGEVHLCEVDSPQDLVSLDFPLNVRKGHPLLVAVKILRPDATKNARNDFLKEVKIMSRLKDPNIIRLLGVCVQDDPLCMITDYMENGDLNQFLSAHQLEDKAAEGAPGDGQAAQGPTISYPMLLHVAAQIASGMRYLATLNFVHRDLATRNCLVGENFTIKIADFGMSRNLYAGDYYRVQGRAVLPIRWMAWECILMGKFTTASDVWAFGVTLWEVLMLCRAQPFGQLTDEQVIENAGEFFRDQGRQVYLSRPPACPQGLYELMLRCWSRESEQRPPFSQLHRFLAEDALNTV
# [10] = target: Phosphatidylinositol 4-phosphate 5-kinase type-1 alpha (Homo sapiens) (UniProt Q99755); experiment: Inhibition of PIP5K1A (unknown origin) assessed as remaining activity at 1 uM by Kinome scan method relative to control
# [11] = target: T1, Serine/threonine-protein kinase 4 (Homo sapiens, UniProt Q13043); experiment: Inhibition of recombinant His-tagged full-length MST1 (unknown origin) expressing in Escherichia coli assessed as MOB1a phosphorylation level incubated for 30 min in the presence of 300 uM ATP by immunoblot analysis
# T1 sequence (Q13043 whole entry): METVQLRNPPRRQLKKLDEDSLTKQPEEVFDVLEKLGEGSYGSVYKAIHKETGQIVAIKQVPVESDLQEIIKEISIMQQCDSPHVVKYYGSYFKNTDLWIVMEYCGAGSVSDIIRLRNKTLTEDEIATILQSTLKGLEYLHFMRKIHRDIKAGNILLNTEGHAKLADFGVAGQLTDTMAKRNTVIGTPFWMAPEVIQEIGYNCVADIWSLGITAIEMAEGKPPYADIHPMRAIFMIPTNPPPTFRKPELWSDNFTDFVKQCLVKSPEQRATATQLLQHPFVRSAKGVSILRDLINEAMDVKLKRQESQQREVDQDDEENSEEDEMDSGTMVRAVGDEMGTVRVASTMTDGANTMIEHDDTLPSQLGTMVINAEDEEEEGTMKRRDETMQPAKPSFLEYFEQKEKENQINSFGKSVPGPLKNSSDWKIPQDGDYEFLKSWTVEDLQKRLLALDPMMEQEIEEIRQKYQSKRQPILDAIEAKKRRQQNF
# [12] = target: Mitogen-activated protein kinase kinase kinase 19 (Homo sapiens) (UniProt Q56UN5); experiment: Inhibition of YSK4 (unknown origin) assessed as remaining activity at 1 uM by Kinome scan method relative to control
# [13] = target: Dual specificity mitogen-activated protein kinase kinase 7 (Homo sapiens) (UniProt O14733); experiment: Inhibition of MKK7 (unknown origin) assessed as remaining activity at 1 uM by Kinome scan method relative to control
# [14] = target: Phosphatidylinositol 3-kinase C2 domain-containing subunit gamma (Homo sapiens) (UniProt O75747); experiment: Inhibition of PIK3C2G (unknown origin) assessed as remaining activity at 1 uM by Kinome scan method relative to control
# [15] = target: Serine/threonine-protein kinase Nek1 (Homo sapiens) (UniProt Q96PY6); experiment: Inhibition of NEK1 (unknown origin) assessed as remaining activity at 1 uM by Kinome scan method relative to control
# Serine/threonine-protein kinase Nek1 (Homo sapiens), sequence (Q96PY6 whole entry): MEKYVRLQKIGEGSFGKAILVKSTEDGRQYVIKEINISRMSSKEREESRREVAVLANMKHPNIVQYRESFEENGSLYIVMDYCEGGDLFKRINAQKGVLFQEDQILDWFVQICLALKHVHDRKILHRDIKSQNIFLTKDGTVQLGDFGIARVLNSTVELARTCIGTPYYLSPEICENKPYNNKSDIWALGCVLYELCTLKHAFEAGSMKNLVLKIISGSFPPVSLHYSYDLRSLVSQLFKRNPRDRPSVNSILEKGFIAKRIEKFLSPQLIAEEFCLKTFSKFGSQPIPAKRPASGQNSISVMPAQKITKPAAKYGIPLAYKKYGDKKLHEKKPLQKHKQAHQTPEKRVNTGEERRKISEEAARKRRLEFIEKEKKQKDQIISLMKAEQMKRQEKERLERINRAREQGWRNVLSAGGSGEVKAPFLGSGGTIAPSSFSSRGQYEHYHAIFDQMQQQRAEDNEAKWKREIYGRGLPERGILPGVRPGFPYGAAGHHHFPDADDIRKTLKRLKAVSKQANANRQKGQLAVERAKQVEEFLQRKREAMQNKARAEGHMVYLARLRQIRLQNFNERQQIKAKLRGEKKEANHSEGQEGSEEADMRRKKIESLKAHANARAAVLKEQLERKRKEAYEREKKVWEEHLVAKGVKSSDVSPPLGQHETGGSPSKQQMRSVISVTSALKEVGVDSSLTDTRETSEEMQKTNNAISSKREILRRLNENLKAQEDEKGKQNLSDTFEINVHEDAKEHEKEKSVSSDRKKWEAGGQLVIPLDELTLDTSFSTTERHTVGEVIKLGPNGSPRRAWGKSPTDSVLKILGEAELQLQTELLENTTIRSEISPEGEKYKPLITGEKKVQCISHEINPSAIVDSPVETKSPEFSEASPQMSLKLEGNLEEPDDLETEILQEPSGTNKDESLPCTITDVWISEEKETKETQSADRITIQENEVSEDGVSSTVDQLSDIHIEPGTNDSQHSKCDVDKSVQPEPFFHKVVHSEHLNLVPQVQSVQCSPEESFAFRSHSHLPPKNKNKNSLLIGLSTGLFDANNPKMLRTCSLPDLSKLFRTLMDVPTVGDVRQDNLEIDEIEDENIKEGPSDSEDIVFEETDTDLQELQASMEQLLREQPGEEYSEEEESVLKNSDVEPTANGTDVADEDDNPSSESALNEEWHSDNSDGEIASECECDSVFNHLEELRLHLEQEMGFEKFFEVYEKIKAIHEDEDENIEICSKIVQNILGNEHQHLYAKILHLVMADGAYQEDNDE
# [16] = target: Fibroblast growth factor receptor 3 (Homo sapiens) (UniProt P22607); experiment: Inhibition of FGFR3 (unknown origin) assessed as remaining activity at 1 uM by Kinome scan method relative to control
# Fibroblast growth factor receptor 3 (Homo sapiens), sequence (P22607 23-806 limits assumed): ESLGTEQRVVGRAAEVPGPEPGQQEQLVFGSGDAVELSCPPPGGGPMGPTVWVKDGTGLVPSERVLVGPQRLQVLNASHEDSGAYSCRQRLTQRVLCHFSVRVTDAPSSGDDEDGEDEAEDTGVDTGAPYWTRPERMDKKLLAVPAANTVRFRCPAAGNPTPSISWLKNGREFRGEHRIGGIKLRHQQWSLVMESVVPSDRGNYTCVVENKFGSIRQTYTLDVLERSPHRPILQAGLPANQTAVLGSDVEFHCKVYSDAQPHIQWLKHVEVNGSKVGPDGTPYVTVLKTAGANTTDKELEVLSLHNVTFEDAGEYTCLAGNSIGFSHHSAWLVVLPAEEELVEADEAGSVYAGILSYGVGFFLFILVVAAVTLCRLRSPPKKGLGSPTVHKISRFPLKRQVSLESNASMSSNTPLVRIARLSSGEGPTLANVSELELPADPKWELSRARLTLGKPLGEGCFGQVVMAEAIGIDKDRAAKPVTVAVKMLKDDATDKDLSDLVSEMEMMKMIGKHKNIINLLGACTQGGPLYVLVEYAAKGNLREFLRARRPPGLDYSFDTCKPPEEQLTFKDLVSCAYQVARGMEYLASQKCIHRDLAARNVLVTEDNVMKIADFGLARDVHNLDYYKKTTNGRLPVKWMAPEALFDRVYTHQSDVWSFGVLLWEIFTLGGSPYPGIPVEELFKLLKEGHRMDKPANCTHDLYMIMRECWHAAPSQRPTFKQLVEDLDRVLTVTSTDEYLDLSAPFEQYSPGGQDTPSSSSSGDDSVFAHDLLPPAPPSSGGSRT
# [17] = target: Serine/threonine-protein kinase pim-2 (Homo sapiens) (UniProt Q9P1W9); experiment: Inhibition of PIM2 (unknown origin) assessed as remaining activity at 1 uM by Kinome scan method relative to control
# [18] = target: Casein kinase I isoform gamma-1 (Homo sapiens) (UniProt Q9HCP0); experiment: Inhibition of CSNK1G1 (unknown origin) assessed as remaining activity at 1 uM by Kinome scan method relative to control; how it was run: as §1
# [19] = target: STE20-like serine/threonine-protein kinase (Homo sapiens) (UniProt Q9H2G2); experiment: Inhibition of SLK (unknown origin) assessed as remaining activity at 1 uM by Kinome scan method relative to control
# [20] = target: Muscle, skeletal receptor tyrosine-protein kinase (Homo sapiens) (UniProt O15146); experiment: Inhibition of MUSK (unknown origin) assessed as remaining activity at 1 uM by Kinome scan method relative to control
# [21] = target: Phosphatidylinositol 4,5-bisphosphate 3-kinase catalytic subunit alpha isoform (Homo sapiens) (UniProt P42336); experiment: Inhibition of PIK3CA (unknown origin) assessed as remaining activity at 1 uM by Kinome scan method relative to control
# [22] = target: Serine/threonine-protein kinase 26 (Homo sapiens, UniProt Q9P289); experiment: Binding affinity to MST4 (unknown origin) assessed as dissociation constant
# [23] = target: Tyrosine-protein kinase Tec (Homo sapiens) (UniProt P42680); experiment: Inhibition of TEC (unknown origin) assessed as remaining activity at 1 uM by Kinome scan method relative to control
# [24] = Acute toxicity in wild-type mouse assessed as cell proliferation in liver at 3 mg/kg,ip administrated daily for 7 days by Ki67 staining; type: organism-based; settings: in vivo, 168 h, time 7 day
# How it was run: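 Wild-type mice received vehicle or 3 mg/kg i.p. daily for 7 days. Ki67 staining of sections from various tissues with quantification of positive cells, n = 6; means ± SD, Student's t test. Daily weights, physical activity and serum chemistry were also monitored.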
# Cyclin-dependent kinase 16 (Homo sapiens), sequence (Q00536 whole entry): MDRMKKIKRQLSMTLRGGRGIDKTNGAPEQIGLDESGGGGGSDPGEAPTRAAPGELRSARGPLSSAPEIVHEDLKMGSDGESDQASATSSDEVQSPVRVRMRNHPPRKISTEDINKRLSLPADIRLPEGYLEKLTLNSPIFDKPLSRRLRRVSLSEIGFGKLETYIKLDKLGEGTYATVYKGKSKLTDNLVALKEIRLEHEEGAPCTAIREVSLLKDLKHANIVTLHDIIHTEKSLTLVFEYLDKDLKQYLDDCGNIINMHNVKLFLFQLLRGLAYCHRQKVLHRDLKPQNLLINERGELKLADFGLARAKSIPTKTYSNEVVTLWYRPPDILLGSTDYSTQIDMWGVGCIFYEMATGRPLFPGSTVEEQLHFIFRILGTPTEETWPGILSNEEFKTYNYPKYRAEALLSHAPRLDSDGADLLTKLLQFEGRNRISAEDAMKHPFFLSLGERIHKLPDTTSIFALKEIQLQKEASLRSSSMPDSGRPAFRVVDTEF
compound,measurement,setting,value
CN1C(=O)c2sccc2N(C)c2nc(Nc3ccc(S(N)(=O)=O)cc3)ncc21,Activity,[1],93%
same,Activity,[2],95%
same,Activity,[3],60%
same,Activity,[4],100%
same,Activity,[5],94%
same,Activity,[6],100%
same,Activity,[7],90%
same,Activity,[8],92%
same,Activity,[9],63%
same,Activity,[10],100%
same,IC50,[11],4040 nM
same,Activity,[12],42%
same,Activity,[13],96%
same,Activity,[14],100%
same,Activity,[15],95%
same,Activity,[16],98%
same,Activity,[17],100%
same,Activity,[18],79%
same,Activity,[19],100%
same,Activity,[20],100%
same,Activity,[21],88%
same,Kd,[22],16 nM
same,Activity,[23],100%
same,Activity,[24],Non-Toxic
